According to ChEMBL document CHEMBL1123210, “Cycloheximide analogues as potential anticonvulsants” (J Med Chem, 1986):
Calls of active or inactive are those of the source.

Assays:
Mus musculus [1] = species on record: Mus musculus; assay: Number of mice exhibiting toxicity out of four (4) mice was measured by using rotarod test.; assay type: organism-based; conditions: in vivo
In short: (§1)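 Neurotoxicity was scored in the rotorod test in mice given doses up to 600 mg/kg. The value is the number of animals out of four showing toxicity. It was recorded for both the initial screen and the repeat pentylenetetrazol screen.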

Mus musculus [2] = assay: (§2) Compound was tested for maximal electroshock seizure test in mice 4 hr after administration; IA is Inactive; assay type: functional, organism-based
Mus musculus [3] = assay: Compound was tested for subcutaneous pentylenetetrazole seizure test in mice after administration intraperitoneally at 0.5 hr; IA is Inactive; assay type: functional, organism-based
Mus musculus [4] = assay: Inhibition of subcutaneous pentylenetetrazole induced seizures in mice 4 hr following i.p. administration; Inactive.; assay type: functional, organism-based
Mus musculus [5] = assay: (§3) Compound was tested for maximal electroshock seizure test in mice 0.5 hr after administration.; assay type: functional
Mus musculus [6] = assay: Inhibition of maximal electroshock induced seizures in mice 4 hr after administration; Inactive.; assay type: functional, organism-based
Mus musculus [7] = assay: Compound was tested for maximal electroshock seizure test in mice 0.5 hr after administration; IA is Inactive; assay type: functional, organism-based
Mus musculus [8] = assay: Number of mice exhibiting toxicity out of four (4) mice in repeated subcutaneous pentylenetetrazole seizure test was measured by using rotarod test; assay type: organism-based; conditions: in vivo; in short: as §1
Mus musculus [9] = assay: (§4) Compound was tested for subcutaneous pentylenetetrazole seizure test in mice after administration intraperitoneally at 0.5h.; assay type: functional
Mus musculus [10] = assay: (§5) Compound was tested for the lowest dose which protected half of the mice in pentylenetetrazole seizure test 0.5 hr after ip administration of the compound; assay type: functional
In short: (§6)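 This was a repeat of the subcutaneous pentylenetetrazol screen in mice (85 mg/kg s.c.). Endpoint was prevention of clonic seizures, four animals per dose at 30, 100, 300 or 600 mg/kg. The value is the lowest dose at which at least half of the four animals were protected.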

Mus musculus [11] = assay: as §3; assay type: functional; remark: listed apart in the source
In short: (§7)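 Mice, four per dose level, screened at 30, 100, 300 and 600 mg/kg and read at 0.5 h and 4 h after dosing. End point is prevention of tonic hindlimb extension after maximal electroshock. Activity is the lowest dose at which at least one of four animals is protected.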

Mus musculus [12] = assay: as §2; assay type: functional, organism-based; in short: as §7; remark: listed apart in the source
Mus musculus [13] = assay: as §4; assay type: functional; remark: listed apart in the source
In short: (§8)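 Mice, four per dose level, screened at 30, 100, 300 and 600 mg/kg and read at 0.5 h and 4 h after dosing. End point is prevention of minimal threshold (clonic) seizures induced by pentylenetetrazol 85 mg/kg sc. Activity is the lowest dose at which at least one of four animals is protected.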

Mus musculus [14] = assay: (§9) Compound was tested for subcutaneous pentylenetetrazole seizure test in mice after administration intraperitoneally at 4h.; assay type: functional; in short: as §8
Mus musculus [15] = assay: as §5; assay type: functional; remark: listed apart in the source
In short: (§10)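 Repeat pentylenetetrazol screen (85 mg/kg sc, clonic seizure end point) in four mice per dose, at 30, 100, 300 and 600 mg/kg, read at 0.5 h and 4 h. The value is the lowest dose at which at least half of the four animals were protected. A few cases were rescreened at 100, 250, 450 and 600 mg/kg or used only three animals.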

Mus musculus [16] = assay: (§11) Compound was tested for the lowest dose which protected half of the mice in pentylenetetrazole seizure test 4 hr after ip administration of the compound; assay type: functional; in short: as §10
Mus musculus [17] = assay: as §9; assay type: functional; remark: listed apart in the source
Mus musculus [18] = assay: Compound was tested for the lowest dose which protected half of the mice in pentylenetetrazole seizure test 4 hr after ip administration of the compound; IA is Inactive; assay type: functional, organism-based; in short: as §6
Mus musculus [19] = assay: Compound was tested for subcutaneous pentylenetetrazole seizure test in mice after administration intraperitoneally at 4h.; IA is Inactive; assay type: functional, organism-based
Mus musculus [20] = assay: Compound was tested for maximal electroshock seizure test in mice 0.5 hr after administration; IA is Inactivev; assay type: functional, organism-based
Mus musculus [21] = assay: Compound was tested for maximal electroshock seizure test in mice 4 hr after administration.; assay type: functional
Mus musculus [22] = assay: as §11; assay type: functional; in short: as §6; remark: listed apart in the source
Mus musculus [23] = assay: Compound was tested for the lowest dose which protected half of the mice in pentylenetetrazole seizure test 0.5 hr after ip administration of the compound; IA is Inactive; assay type: functional, organism-based; in short: as §6

Row | Structure (SMILES) | Toxicity (Mus musculus [1]) | scMet (Mus musculus [3]) | scMet (Mus musculus [4]) | MES (Mus musculus [6]) | MES (Mus musculus [7]) | Toxicity (Mus musculus [8]) | scMet (Mus musculus [9]) [mg/kg] | scMet (Mus musculus [10]) [mg/kg] | also measured
1 | C[C@H]1CCCC([C@H](O)CC2CC(=O)N(C)C(=O)C2)[C@H]1O (stereo not given in full) | 0 | inactive | inactive |  |  |  |  |  | MES (Mus musculus [2]): inactive; MES (Mus musculus [5]): 600 mg/kg
2 | C[C@H]1CC[C@H](O)C([C@H](O)CC2CC(=O)N(C)C(=O)C2)C1 (stereo not given in full) | 4 | inactive | inactive | inactive |  |  |  |  | MES (Mus musculus [5]): 600 mg/kg
3 | C[C@H]1CC(C(=O)CC2CC(=O)NC(=O)C2)C(=O)[C@@H](C)C1 (stereo not given in full) |  | inactive | inactive | inactive | inactive |  |  |  | 
4 | C[C@H]1CCCC(C(=O)CC2CC(=O)NC(=O)C2)C1=O (stereo not given in full) | 0 |  | inactive | inactive | inactive | 0 | 300 |  | MES (Mus musculus [10]): 100 mg/kg
5 | C[C@@H]1CC([C@H](O)CC2CC(=O)NC(=O)C2)C(=O)[C@@H](C)C1 (stereo not given in full) | 1 |  |  |  |  | 0 animals |  |  | MES (Mus musculus [11]): 600 mg/kg; MES (Mus musculus [12]): inactive; scMet (Mus musculus [13]): 100 mg/kg; scMet (Mus musculus [14]): 300 mg/kg; scMet (Mus musculus [15]): 100 mg/kg; scMet (Mus musculus [16]): 300 mg/kg
6 | CN1C(=O)CC(C[C@@H](O)C2CCCC[C@@H]2O)CC1=O (stereo not given in full) |  | inactive | inactive | inactive | inactive |  |  |  | 
7 | C[C@H]1CCC(=O)C(C(=O)CC2CC(=O)N(C)C(=O)C2)C1 (stereo not given in full) |  | inactive | inactive | inactive | inactive |  |  |  | 
8 | C[C@@H]1CCC(=O)C(C(=O)CC2CC(=O)NC2=O)C1 (stereo not given in full) | 2 |  | inactive | inactive |  | 1 | 600 | 600 | MES (Mus musculus [5]): 600 mg/kg
9 | C[C@H]1CC[C@H](O)C([C@H](O)CC2CC(=O)NC(=O)C2)C1 (stereo not given in full) | 0 |  |  | inactive | inactive | 0 | 30 | 30 | scMet (Mus musculus [17]): 600 mg/kg; MES (Mus musculus [18]): inactive
10 | O=C1CC(CC(=O)C2CCCCC2=O)C(=O)N1 (stereo not given) | 0 |  |  | inactive | inactive | 0 | 600 | 600 | scMet (Mus musculus [19]): inactive
11 | C[C@H]1CC([C@H](O)CC2CC(=O)N(Cc3ccccc3)C(=O)C2)[C@@H](O)[C@@H](C)C1 (stereo not given in full) |  | inactive | inactive | inactive | inactive |  |  |  | 
12 | O=C1CC(CC(=O)C2CCCCC2=O)CC(=O)N1 (stereo not given) | 0 |  | inactive | inactive | inactive |  | 600 | 600 | 
13 | C[C@@H]1CC(C2CC(CC(=O)NCc3ccccc3)CC(=O)O2)[C@@H](O)[C@@H](C)C1 (stereo not given in full) |  | inactive | inactive | inactive | inactive |  |  |  | 
14 | CC(=O)O[C@H](CC1CC(=O)N(C)C(=O)C1)C1C[C@@H](C)C[C@H](C)C1=O (stereo not given in full) |  | inactive | inactive | inactive | inactive |  |  |  | 
15 | C[C@H]1CC([C@H](O)CC2CC(=O)N(C)C(=O)C2)[C@@H](O)[C@@H](C)C1 (stereo not given in full) | 0 | inactive | inactive | inactive |  |  |  |  | MES (Mus musculus [5]): 600 mg/kg
16 | CC1CCCC(C(=O)CC2CC(=O)N(C)C(=O)C2)C1=O (stereo in doubt; 2g) |  |  |  | inactive |  |  |  |  | MES (Mus musculus [5]): 600 mg/kg
17 | C[C@@H]1CC(C(=O)CC2CC(=O)N(C)C(=O)C2)C(=O)[C@@H](C)C1 (stereo not given in full) | 1 |  | inactive |  |  | 1 | 600 | 600 | MES (Mus musculus [20]): inactive; MES (Mus musculus [21]): 600 mg/kg
18 | C[C@H]1CC([C@H](O)CC2CC(=O)NC(=O)C2)[C@@H](O)[C@@H](C)C1 (stereo not given in full) | 1 |  |  | inactive | inactive | 0 | 100 | 100 | scMet (Mus musculus [17]): 600 mg/kg; scMet (Mus musculus [22]): 600 mg/kg
19 | C[C@@H]1CCc2c(c(CC3CC(=O)NC(=O)C3)nn2-c2ccccc2)C1 | 0 | inactive |  | inactive | inactive |  |  |  | scMet (Mus musculus [17]): 30 mg/kg; MES (Mus musculus [23]): inactive
20 | C[C@H]1CCC(=O)C(C(=O)CC2CC(=O)NC(=O)C2)C1 (stereo not given in full) |  | inactive | inactive | inactive | inactive |  |  |  | 
21 | O=C1CC(C[C@@H](O)C2CCCC[C@@H]2O)CC(=O)N1 (stereo not given in full) | 0 |  | inactive | inactive | inactive | 0 | 100 | 600 | 
22 | CN1C(=O)CC(CC(=O)C2CCCCC2=O)CC1=O (stereo in doubt; 2e) |  | inactive | inactive | inactive | inactive |  |  |  | 
